Experimental data taken from ChEMBL document CHEMBL3751813, “Nonpeptidic Amphiphilic Xanthone Derivatives: Structure-Activity Relationship and Membrane-Targeting Properties” (J Med Chem, 2016).
Converted amounts (≈) assume the structure as drawn. The source made the active and inactive calls. No cut-off for these calls is given here.

Key:
[1] = Membrane permeabilization activity assessed as release of calcein from DOPC liposomes at lipid:compound ratio of 8 incubated for 30 mins by fluorescence assay; type: ADME; settings: 0.5 h
How it was run: (§1)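 Freeze-thawed, extruded, then gel-filtered. Final lipid 50 µM with compound added from DMF (<0.2%). Fluorescence at ex 490/em 520 nm over 30 min; 0.1% Triton X-100 defined 100% lysis.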

[2] = Membrane permeabilization activity assessed as release of calcein from DOPE/DOPG liposomes at lipid:compound ratio of 4 incubated for 30 mins by fluorescence assay; type: ADME; settings: 0.5 h; how it was run: as §1
[3] = Hemolytic activity against New Zealand white rabbit RBC after 1 hr by microplate reader analysis; type: ADME, cell-based, Oryctolagus cuniculus, Erythrocyte; settings: rabbit red blood cells
How it was run: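 Rabbit RBCs spun from serum at 3,000 rpm for 10 min and washed twice in PBS. Mixed with compound in DMF at 4% v/v RBCs, 1 h at 37 °C. After centrifugation, hemoglobin in the supernatant read at 576 nm. 2% Triton X-100 was the positive control and 1% DMF the negative control.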

[4] = Membrane permeabilization activity assessed as release of calcein from DOPC liposomes at lipid:compound ratio of => 16 incubated for 30 mins by fluorescence assay; type: ADME; settings: 0.5 h; how it was run: as §1
[5] = Membrane permeabilization activity assessed as release of calcein from DOPE/DOPG liposomes at lipid:compound ratio of 8 incubated for 30 mins by fluorescence assay; type: ADME; settings: 0.5 h; how it was run: as §1
[6] = system: Staphylococcus aureus; test: Antibacterial activity against clinical isolates of methicillin-resistant Staphylococcus aureus DM21455 after 24 hrs by […]; type: functional; settings: DM21455, 24 h
[7] = system: Bacillus cereus; test: Antibacterial activity against clinical isolates of Bacillus cereus ATCC 11778 after 24 hrs by […]; type: functional; settings: ATCC 11778, 24 h
[8] = system: Staphylococcus aureus; test: Antibacterial activity against clinical isolates of methicillin-resistant Staphylococcus aureus DM9808R after 24 hrs by […]; type: functional
[9] = Membrane permeabilization activity assessed as release of calcein from DOPC liposomes at lipid:compound ratio of 4 incubated for 30 mins by fluorescence assay; type: ADME; settings: 0.5 h; how it was run: as §1
[10] = Membrane permeabilization activity assessed as release of calcein from DOPE/DOPG liposomes at lipid:compound ratio of => 16 incubated for 30 mins by fluorescence assay; type: ADME; settings: 0.5 h; how it was run: as §1
[11] = system: Staphylococcus aureus; test: Antibacterial activity against clinical isolates of Staphylococcus aureus DM4001R after 24 hrs by […]; type: functional
[12] = system: Staphylococcus aureus; test: Induction of membrane permeabilization in clinical isolates of Staphylococcus aureus DM4001 at MIC by SYTOX green uptake assay; type: functional
How it was run: (§2)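 Exponential-phase cells washed twice in 20 mM PBS pH 7 and adjusted to OD620 0.09. Given 3 µM SYTOX Green and kept in the dark until fluorescence was stable, then compound added. Fluorescence followed in a stirred cuvette at ex 504/em 523 nm. Melittin 10 µg/mL was the positive control. Run at least twice; one run reported.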

[13] = Selectivity index, ratio of HC50 for hemolytic activity against New Zealand white rabbit RBC to MIC for clinical isolates of Staphylococcus aureus DM4001
[14] = Membrane permeabilization activity assessed as release of calcein from DOPC liposomes at 16 to 64 lipid:compound ratio incubated for 30 mins by fluorescence assay; type: ADME; settings: 0.5 h
[15] = system: Staphylococcus aureus; test: Induction of membrane permeabilization in clinical isolates of Staphylococcus aureus DM4001 assessed as ATP leakage at MIC incubated for 10 mins by firefly luciferase based luminometry analysis; type: functional
How it was run: (§3)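 Exponential-phase cells washed twice in 20 mM PBS pH 7 and set to OD620 0.3. Exposed 10 min at 37 °C, then spun at 4000 rpm for 5 min. Supernatant mixed with luciferase reagent (1 mM DTT, 0.5 mM D-luciferin, 1.25 µg/mL firefly luciferase). Luminescence read over 30 cycles.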

[16] = system: Staphylococcus aureus; test: Induction of membrane permeabilization in clinical isolates of Staphylococcus aureus DM4001 by SYTOX green uptake assay; type: functional; how it was run: as §2
[17] = system: Staphylococcus aureus; test: Induction of membrane permeabilization in clinical isolates of Staphylococcus aureus DM4001 at 50 uM by SYTOX green uptake assay; type: functional; how it was run: as §2
[18] = system: Staphylococcus aureus; test: Induction of membrane permeabilization in clinical isolates of Staphylococcus aureus DM4001 assessed as ATP leakage at 50 uM incubated for 10 mins by firefly luciferase based luminometry analysis; type: functional; how it was run: as §3
[19] = system: Staphylococcus aureus; test: Induction of membrane permeabilization in clinical isolates of Staphylococcus aureus DM4001 at 10 uM measured for 200 sec by SYTOX green influx assay; type: functional, organism-based; how it was run: as §2
[20] = system: Staphylococcus aureus; test: Induction of membrane disruption in clinical isolates of Staphylococcus aureus DM4001 assessed as membrane integrity incubated for 10 mins by live/dead baclight bacterial viability assay relative to control; type: functional; parameters: concentration or dose not given beside the values
How it was run: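 Exponential-phase cells washed in 0.9% saline, OD670 0.3, exposed to compound 10 min at room temperature. Pelleted, resuspended, then stained with SYTO 9 (10 µM) plus propidium iodide (60 µM) 15 min dark. Excitation 485 nm, emission 500–700 nm; green/red ratio converted to % damage using standards of 0–100% isopropanol-killed cells.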

[21] = Membrane permeabilization activity assessed as release of calcein from DOPE/DOPG large unilamellar vesicles at 0.125 to 0.5 compound:lipid ratio incubated for 30 mins by fluorescence assay; type: ADME; settings: 0.5 h; how it was run: as §1
[22] = system: Staphylococcus aureus; test: Bactericidal activity against clinical isolates of methicillin resistant Staphylococcus aureus DM21455 assessed as log reduction in viability measured up to 300 mins by time kill kinetic study; type: functional, organism-based
How it was run: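 Colonies from 18–22 h TSA plates suspended in 0.31 mM phosphate buffer pH 7.2 at 10^5–10^6 CFU/mL. Treated at 1×, 2× and 4× MIC at 35 °C, sampled at 10 min, 30 min, 1 h, 2 h and 5 h. Ten-fold dilutions spread on MHA, 35 °C for 48–72 h, colonies counted. Detection limit 100 CFU/mL; bactericidal means 3-log drop versus untreated.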

| Structure (SMILES) | HC50 at 1 h [3] [µg/mL] | MIC [6] [µg/mL] | MIC [7] [µg/mL] | MIC [8] [µg/mL] | MIC [11] [µg/mL] | Selectivity ratio [13] | Activity [19] | Activity [20] [%] | further results |
| --- | --- | --- | --- | --- | --- | --- | --- | --- | --- |
| COc1c(O)cc2oc3cc(O)c(CCC(C)C)c(O)c3c(=O)c2c1CCC(C)C | > 200 | > 50 | > 50 | > 50 | > 50 |  |  |  | Activity [1]: Not Active; Activity [2]: Not Active; Activity [4]: Not Active; Activity [5]: Not Active; Activity [9]: Not Active; Activity [10]: Not Active |
| COc1c(OCCCCN(C)C)cc2oc3cc(OCCCCN(C)C)c(CC=C(C)C)c(O)c3c(=O)c2c1CC=C(C)C | 32.1 | 3.12 (≈ 5.13 µM) | 6.25 (≈ 10.3 µM) | 3.12 (≈ 5.13 µM) | 3.12 (≈ 5.13 µM) | 10.3 |  |  | Activity [12]: 23925 cps; Activity [14]: Active; Activity [15]: 3.769 µM |
| CCN(CC)CCCCOc1cc2oc3cc(OCCCCN(CC)CC)c(OC)c(CC=C(C)C)c3c(=O)c2c(OCCCCN(CC)CC)c1CC=C(C)C | > 200 | 25 (≈ 31.6 µM) | 50 (≈ 63.1 µM) | 50 (≈ 63.1 µM) | 12.5 (≈ 15.8 µM) |  |  |  | Activity [16]: 4305.1 cps |
| COc1c(OCCCCN2CC[C@H](N(C)C)C2)cc2oc3cc(OCCCCN4CC[C@H](N(C)C)C4)c(CC=C(C)C)c(O)c3c(=O)c2c1CC=C(C)C | 28.9 | 6.25 (≈ 8.37 µM) | 6.25 (≈ 8.37 µM) | 6.25 (≈ 8.37 µM) | 12.5 (≈ 16.7 µM) | 2.3 |  |  | Activity [17]: 58191 cps; Activity [18]: 7962 nM |
| CCN(CC)CCOc1cc2oc3cc(OCCN(CC)CC)c(OC)c(CC=C(C)C)c3c(=O)c2c(O)c1CC=C(C)C | > 200 | > 50 | > 50 | > 50 | > 50 |  | Active | 64.1 |  |
| CCN(CC)CCCCOc1ccc2c(=O)c3c(O)cc(OCCCCN(CC)CC)cc3oc2c1 | > 200 | > 50 | > 50 | > 50 | > 50 |  |  |  | Activity [1]: Not Active; Activity [2]: Not Active; Activity [4]: Not Active; Activity [5]: Not Active; Activity [9]: Not Active; Activity [10]: Not Active |
| CCN(CC)CCCOc1cc2oc3cc(OCCCN(CC)CC)c(OC)c(CC=C(C)C)c3c(=O)c2c(O)c1CC=C(C)C |  | 0.39 (≈ 0.612 µM) | 6.25 (≈ 9.81 µM) | 0.78 (≈ 1.22 µM) | 0.78 (≈ 1.22 µM) | 20.9 | Active | 46.2 |  |
| CCN(CC)CCCCCCCCCCCCOc1cc2oc3cc(OCCCCCCCCCCCCN(CC)CC)c(OC)c(CC=C(C)C)c3c(=O)c2c(O)c1CC=C(C)C | > 200 | > 50 | > 50 | > 50 | > 50 |  | inactive | 99.9 | Activity [21]: 60% |
| CCN(CC)CCCCCCCCCCOc1cc2oc3cc(OCCCCCCCCCCN(CC)CC)c(OC)c(CC=C(C)C)c3c(=O)c2c(O)c1CC=C(C)C | 200 | > 50 | > 50 | > 50 | > 50 |  | inactive | 100 | Activity [21]: > 70% |
| CCN(CC)CCCCOc1cc2oc3cc(OCCCCN(CC)CC)c(OC)c(CC=C(C)C)c3c(=O)c2c(O)c1CC=C(C)C |  | 0.39 (≈ 0.587 µM) | 3.12 (≈ 4.7 µM) | 0.78 (≈ 1.17 µM) | 0.39 (≈ 0.587 µM) | 50.4 | Active | 37.8 | Activity [4]: > 70%; Activity [12]: 61679 cps; Activity [10]: > 70%; Activity [21]: > 70%; Activity [15]: 2.235 µM |
| CCN(CC)CCCCCCCCOc1cc2oc3cc(OCCCCCCCCN(CC)CC)c(OC)c(CC=C(C)C)c3c(=O)c2c(O)c1CC=C(C)C | 53.1 | > 50 | > 50 | > 50 | > 50 |  | Active | 95.5 | Activity [21]: > 70% |
| CCCCN(CCCC)CCCCOc1cc2oc3cc(OCCCCN(CCCC)CCCC)c(OC)c(CC=C(C)C)c3c(=O)c2c(O)c1CC=C(C)C | > 200 | > 50 | > 50 | > 50 | > 50 |  |  |  | Activity [17]: 1768 cps; Activity [18]: 763 nM |
| CCN(CC)CCCCCOc1cc2oc3cc(OCCCCCN(CC)CC)c(OC)c(CC=C(C)C)c3c(=O)c2c(O)c1CC=C(C)C |  | 0.78 (≈ 1.13 µM) | 6.25 (≈ 9.02 µM) | 1.56 (≈ 2.25 µM) | 1.56 (≈ 2.25 µM) | 9 | Active | 43 |  |
| CCN(CC)CCCCCCOc1cc2oc3cc(OCCCCCCN(CC)CC)c(OC)c(CC=C(C)C)c3c(=O)c2c(O)c1CC=C(C)C |  | 1.56 (≈ 2.16 µM) | 3.12 (≈ 4.33 µM) | 3.12 (≈ 4.33 µM) | 1.56 (≈ 2.16 µM) | 17 | Active | 45.1 |  |
| COc1c(O)cc2oc3cc(O)c(CC=C(C)C)c(O)c3c(=O)c2c1CC=C(C)C [MANGOSTIN] |  |  |  |  | 2 (≈ 4.87 µM) | 4.5 |  |  | Activity [1]: 14.1%; Activity [4]: < 10%; Activity [5]: 16%; Activity [9]: 33.6%; Activity [10]: < 10% |
| O=c1c2ccc(O)cc2oc2cc(O)cc(O)c12 | > 200 | > 50 | > 50 | > 50 | > 50 |  |  |  | Activity [1]: Not Active; Activity [2]: Not Active; Activity [4]: Not Active; Activity [5]: Not Active; Activity [9]: Not Active; Activity [10]: Not Active |
| COc1c(OCCCCN(C)Cc2ccccc2)cc2oc3cc(OCCCCN(C)Cc4ccccc4)c(CC=C(C)C)c(O)c3c(=O)c2c1CC=C(C)C | > 200 | > 50 | > 50 | > 50 | > 50 |  |  |  | Activity [17]: 1778 cps; Activity [18]: 574 nM |
| CN[C@@H](CC(C)C)C(=O)N[C@H]1C(=O)N[C@@H](CC(N)=O)C(=O)N[C@H]2C(=O)N[C@H]3C(=O)N[C@H](C(=O)N[C@@H](C(=O)O)c4cc(O)cc(O)c4-c4cc3ccc4O)[C@H](O)c3ccc(c(Cl)c3)Oc3cc2cc(c3O[C@H]2O[C@@H](CO)[C@H](O)[C@@H](O)[C@@H]2O[C@@H]2C[C@@](C)(N)[C@@H](O)[C@@H](C)O2)Oc2ccc(cc2Cl)[C@H]1O |  |  |  |  |  |  |  |  | Activity [22]: inactive |
| CCCN(C)CCCCOc1cc2oc3cc(OCCCCN(C)CCC)c(OC)c(CC=C(C)C)c3c(=O)c2c(O)c1CC=C(C)C | 32.6 | 12.5 (≈ 18.8 µM) | 12.5 (≈ 18.8 µM) | 25 (≈ 37.6 µM) | 25 (≈ 37.6 µM) | 1.3 |  |  | Activity [12]: 87537 cps; Activity [15]: 3.945 µM |
